High-throughput results (PubChem)
hIAP act – human IAP activation; P09923; purified human IAP, CDP-Star luminescence, 30 min; hits give high values; 1 = vehicle-only enzyme, 0 = enzyme-free background; activation factor at 10 µM; actives 0.16% (n = 330,000); AID 2524;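 active = activation factor of the enzyme at least 2-fold when tested at 20 µM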
Target sequence (P09923 whole entry, looked up): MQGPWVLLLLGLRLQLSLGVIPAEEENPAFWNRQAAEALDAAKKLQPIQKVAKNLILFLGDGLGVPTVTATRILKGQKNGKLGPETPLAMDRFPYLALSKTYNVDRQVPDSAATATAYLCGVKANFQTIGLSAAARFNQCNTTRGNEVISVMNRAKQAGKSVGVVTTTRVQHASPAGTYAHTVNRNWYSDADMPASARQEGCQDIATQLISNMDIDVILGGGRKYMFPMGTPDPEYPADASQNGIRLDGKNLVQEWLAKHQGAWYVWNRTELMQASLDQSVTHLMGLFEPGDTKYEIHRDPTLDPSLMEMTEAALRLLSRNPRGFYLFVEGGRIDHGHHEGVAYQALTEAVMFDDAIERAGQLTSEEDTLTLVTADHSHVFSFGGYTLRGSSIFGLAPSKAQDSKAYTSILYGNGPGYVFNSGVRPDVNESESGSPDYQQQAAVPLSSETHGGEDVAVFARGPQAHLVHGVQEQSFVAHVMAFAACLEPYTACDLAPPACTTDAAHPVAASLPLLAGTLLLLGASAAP
bIAP inh – blocks bovine intestinal alkaline phosphatase activity; purified bovine IAP, CDP-star luminescence, 30 min; inhibition, % at 20 µM; 190,000 tested, under 10 active;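 active = over 50% inhibition of intestinal alkaline phosphatase at 20 µM in the single-dose screen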
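System: Purified bovine intestinal alkaline phosphatase (IAP) enzyme | Input: IAP diluted 1/65,000,000 in the well | Also added: CDP-star chemiluminescent phosphatase substrate, 30 µM final | Dosing: 20 µM single dose | Times: Enzyme reaction for 30 min at room temperature | Detection: Luminescence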
bIAP act – increases bovine intestinal alkaline phosphatase activity; activation factor at 20 µM; actives 0.17% (n = 200,000); purified bovine IAP, CDP-star luminescence, 30 min; hits give high values; fold of DMSO-control signal, blank-subtracted; AID 1016;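 active = activation factor of 2 or more at 20 µM, a signal rise over negative controls twice the positive control's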
hIAP inh – human IAP inhibition | P09923 | purified IAP, CDP-Star luminescence, 30 min | inhibition, % at 10 µM | actives 0.12% (n = 330,000) | AID 2544;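 active = inhibition reaching a set limit with compound at 10 µM in the primary screen, cut at about 35% in these data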
mIAP inh – blocks mouse intestinal alkaline phosphatase | inhibition, % at 10 µM | actives 0.2% (n = 330,000) | purified mouse IAP, CDP-Star luminescence, 30 min | AID 2806;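 active = inhibition of at least 40% at 10 µM in the primary screen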
mIAP activ – mouse IAP activation; muIAP, CDP-Star luminescence, 30 min; hits give high values; 1 = vehicle-only enzyme signal, 0 = enzyme-free wells; AID 2805; actives 0.24% (n = 330,000); activation factor at 10 µM;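 active = activation factor of at least 2 at 20 µM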
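Assay system: mouse IAP enzyme; reagent: chemiluminescent substrate CDP-Star; dosing: test compounds delivered from DMSO solution; schedule: 30 min at room temperature; measured by: luminescence from enzymatic CDP-Star hydrolysis; controls: DMSO-only wells and no-enzyme negative control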
hIAP act conf – human IAP activation confirmation; shares compounds with hIAP act; purified IAP, CDP-Star luminescence, 30 min; hits give low values; activation (%Activity, negative = activation), % at 8.3 µM; actives 10% (n = 880);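 active = at least twofold enzyme activation in any of six single-dose repeats, which the averaged readout prints as negative percent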
A number is an active result; 0 = inactive; - = no result shown. Most compounds without a hit are left out; they make up all but 0.72% or so of the library.

SMILES	hIAP act	bIAP inh	bIAP act	hIAP inh	mIAP inh	mIAP activ	hIAP act conf
CCN1/C(=C/c2ccc3cc(C)ccc3[n+]2CC)Sc2ccc3sccc3c21	0	-	-	35	43	0	0
O=C1c2ccccc2S(=O)(=O)c2cc(C(=O)N3CCC(N4CCCC4)CC3)ccc21	0	-	-	0	0	0	-
Cc1no[n+]([O-])c1COc1ccc(/C=N/n2nnnc2N)cc1	0	0	0	0	0	0	-
CNC(=O)COC(=O)c1ccc2c(c1)NC(=O)C1CCCN21 (stereo unspecified)	0	-	-	0	0	0	-
Cc1cc(C)c2nc(SCC(=O)NNC(=O)c3ccco3)c(C)cc2c1	2	0	0	0	0	0	-59
O=C(O)C1CCCN1C(=O)NC1CCCCC1 (stereo unspecified)	0	-	-	0	0	0	-
NC(=O)c1ccc(NC(=O)C2CCCC2)cc1	2.6	-	-	0	0	0	-40
COc1cc(NC(=O)C(=O)NNC(=O)C2CCCCC2)c(OC)cc1Cl	0	0	0	0	0	0	-
O=C(CC(c1ccccc1)c1ccccc1)Nc1ncn[nH]1	2.5	0	3.3	0	0	0	0
COc1cc(OC)cc(C(=O)NNC(=O)C(=O)Nc2cc(OC)c(Cl)cc2OC)c1	0	-	-	39	0	0	0
COc1ccc(NC(=O)NCCCCc2ccccc2)cc1OC	0	-	-	0	0	0	-
CCN(CC)S(=O)(=O)c1ccc(OCC2CCCCO2)c([N+](=O)[O-])c1 (stereo unspecified)	0	-	-	0	0	0	-
C#CCOCCOCCOCCNc1nc(N2CCN(C(=O)CCCCCCCCCCNC(=O)[C@H](CCC(=O)O)n3cc(CCCCCN)nn3)CC2)nc(N2CCN(C(=O)CCCCCCCCCCNC(=O)[C@@H]([C@H](C)O)n3cc(C)nn3)CC2)n1	0	-	-	0	0	0	-
Cc1ccc(S(=O)(=O)N(CC(=O)Nc2ccc(C)cc2C)C(=O)N2CCN(C)CC2)cc1	0	-	-	36	0	0	-55
Cc1c(C(=O)Nc2cccc([N+](=O)[O-])c2)cnn1-c1ccccc1	0	-	-	0	0	0	-
CC(=O)Nc1ccc(S(=O)(=O)NNC(=O)C(=O)NNc2ccccn2)cc1	2.8	-	-	0	0	0	0
COc1ccc(NC(=O)Nc2cc(C)ccc2OC)cc1	0	0	0	0	0	0	-
Cc1cc(C)n(CCC(=O)N=Nc2c(O)[nH]c3ccc(Br)cc23)n1	0	-	-	0	0	0	-
CN1CCN(c2cc(N3CCN(C(=O)c4ccco4)CC3)c3c4c(onc24)-c2ccccc2C3=O)CC1	0	-	-	42	0	0	0
COCC(=O)N1CCC(Oc2ccc(C(=O)NCc3cc(C)no3)cc2)CC1	0	-	-	36	0	0	0
O=C(CCCCCNC(=O)N1CCn2c1nc1ccccc12)N[C@H](Cc1ccccc1)C(=O)O	0	-	-	0	0	0	-
CCN(C[C@H]1N[C@@](C)(C(=O)OC)[C@H]2C(=O)N(Cc3ccccc3)C(=O)[C@@H]12)C(=O)c1ccc(C)cc1	0	-	-	0	0	0	-
CN(CC(=O)Nc1ccccc1Br)C(=O)CNC(=O)c1ccc(Oc2ccccc2)cc1	0	-	-	35	0	0	0
COC(=O)c1cc(NC(=O)Cn2nc(C)n3cccc3c2=O)cc(C(=O)OC)c1	0	-	-	39	0	0	0
CCCCCCc1c(C)nc(-n2[nH]c(C)c(CCO)c2=O)[nH]c1=O	2.3	0	0	0	0	0	0
SMILES	hIAP act	bIAP inh	bIAP act	hIAP inh	mIAP inh	mIAP activ	hIAP act conf
CCC(C)c1ccc(C(C)NC(=S)NC2CCCCC2)cc1 (stereo unspecified)	3.6	-	-	0	0	4.7	0
CSc1nsc(SC)c1NC(=O)OCc1ccccc1	0	0	0	0	0	0	-
Cc1cc(N(C)/N=C/c2ccccc2O)nc(-c2ccccc2O)n1	2.3	0	0	0	0	0	0
CCOC(=O)c1ccc(NC(=O)c2nc[nH]c2C(=O)N[C@@H](CC(C)C)C(=O)OC(C)(C)C)cc1	2	-	-	0	0	0	0
CCN1/C(=C/c2ccc3ccccc3[n+]2CC)C=Cc2ccccc21	0	-	0	36	0	0	0
CCN(CC)CCNc1ncnc2c1[nH]c1ccc(OC)cc12	0	-	-	0	0	0	-
CC(=O)c1ccc(S(=O)(=O)NCCC(=O)OCC(=O)NCCc2ccccc2)cc1	0	-	-	0	0	0	-
